Measured values: ChEMBL document CHEMBL1138275, “Activity of sulfonium bisphosphonates on tumor cell lines” (J Med Chem, 2007)

What was measured:
MCF7 = test: Growth inhibition of human MCF7 cells after 4 days by MTT assay; format: functional, cell-based; settings: MCF7, 96 h
SF-268 = test: Growth inhibition of human SF268 cells after 4 days by MTT assay; format: functional, cell-based; settings: SF-268, 96 h
Outline: (§1)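 Cell lines from NCI, grown in RPMI-1640 with 2 mM L-glutamine and 10% FBS at 37 °C, 5% CO2, 100% humidity. Aqueous 0.01 M stocks, half-log serial dilutions in medium, typically 316 µM to 10 nM. 5000 cells/well exposed 4 days. MTT added for 2 h, detergent lysis, overnight dark at room temperature, A600 read. IC50 from rectangular hyperbolic fit of percent inhibition.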

NCI-H460 = test: Growth inhibition of human NCI-H460 cells after 4 days by MTT assay; format: functional, cell-based; settings: NCI-H460, 96 h; outline: as §1
[1] = target: T1, Farnesyl pyrophosphate synthase (Homo sapiens, UniProt P14324); test: Inhibition of human FPPS
T1 sequence (P14324 whole entry): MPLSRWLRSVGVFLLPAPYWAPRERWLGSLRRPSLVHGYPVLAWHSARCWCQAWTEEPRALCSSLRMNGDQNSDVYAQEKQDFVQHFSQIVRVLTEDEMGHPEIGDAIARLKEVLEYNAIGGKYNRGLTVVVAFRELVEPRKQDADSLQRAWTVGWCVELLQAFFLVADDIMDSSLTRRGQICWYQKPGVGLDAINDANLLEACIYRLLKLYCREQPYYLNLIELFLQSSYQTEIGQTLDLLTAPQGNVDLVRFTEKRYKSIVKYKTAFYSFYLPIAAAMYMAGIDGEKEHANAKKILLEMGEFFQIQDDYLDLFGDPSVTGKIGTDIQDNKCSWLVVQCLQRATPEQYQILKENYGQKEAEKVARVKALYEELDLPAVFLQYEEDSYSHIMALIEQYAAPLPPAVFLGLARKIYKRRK

Row | IC50 (MCF7; read-out: IC50) | IC50 (MCF7; read-out: pIC50 (converted)) | IC50 (NCI-H460; read-out: IC50) | IC50 (NCI-H460; read-out: pIC50 (converted)) | IC50 ([1]; read-out: IC50) | IC50 ([1]; read-out: pIC50 (converted)) | SMILES | IC50 (SF-268; read-out: IC50) | IC50 (SF-268; read-out: pIC50 (converted))
1 | 162 µM | 158 µM | 74.1 µM | 79.4 µM |  |  | CCC[S+](C)CC(O)(P(=O)([O-])O)P(=O)(O)O (stereo unspecified) | 96.1 µM | 100 µM
2 | 389 µM | 398 µM | 200 µM | 200 µM |  |  | CCCCC[S+](C)CCC(O)(P(=O)([O-])O)P(=O)(O)O (stereo unspecified) | 196 µM | 200 µM
3 | 813 µM | 794 µM | 759 µM | 794 µM |  |  | CCC[S+](C)CCC(O)(P(=O)([O-])O)P(=O)(O)O (stereo unspecified) | 714 µM | 631 µM
4 | 21.4 µM | 20 µM | 23.4 µM | 25.1 µM |  |  | C[S+](CCCCCc1ccccc1)CC(P(=O)([O-])O)P(=O)(O)O (stereo unspecified) | 17.9 µM | 15.8 µM
5 | 1.12 µM | 1 µM | 1.41 µM | 1.26 µM | 45.6 µM |  | CCCCCCCCCCCCCCCC[S+](C)CC(P(=O)([O-])O)P(=O)(O)O (stereo unspecified) | 1.08 µM | 1 µM
6 | 45.7 µM | 50.1 µM | 47.9 µM | 50.1 µM |  |  | C[S+](CCCCc1ccccc1)CC(P(=O)([O-])O)P(=O)(O)O (stereo unspecified) | 43.9 µM | 39.8 µM
7 | 21.4 µM | 20 µM | 12.3 µM | 12.6 µM |  |  | CCCCCCCC[S+](C)CC(P(=O)([O-])O)P(=O)(O)O (stereo unspecified) | 14.7 µM | 15.8 µM
8 | 195 µM | 200 µM | 158 µM | 158 µM |  |  | O=P([O-])(O)C(O)(CC[S+]1CCCC1)P(=O)(O)O (stereo unspecified) | 129 µM | 126 µM
9 | 100 µM | 100 µM | 126 µM | 126 µM |  |  | O=P([O-])(O)C(O)(C[S+]1CCCC1)P(=O)(O)O (stereo unspecified) | 101 µM | 100 µM
10 | 17.8 µM | 15.8 µM | 13.8 µM | 12.6 µM |  |  | C[S+](CCCc1ccccc1)CC(O)(P(=O)([O-])O)P(=O)(O)O (stereo unspecified) | 10.7 µM | 10 µM
11 | 93.3 µM | 100 µM | 16.6 µM | 15.8 µM |  |  | C[S+](CCCOc1ccccc1)CC(O)(P(=O)([O-])O)P(=O)(O)O (stereo unspecified) | 34.5 µM | 31.6 µM
12 | 105 µM | 100 µM | 66.1 µM | 63.1 µM |  |  | C[S+](CCCc1ccccc1)CCC(O)(P(=O)([O-])O)P(=O)(O)O (stereo unspecified) | 65.9 µM | 63.1 µM
13 | 184 µM |  | 151 µM |  |  |  | C[S+](CCCOc1ccccc1)CCC(O)(P(=O)([O-])O)P(=O)(O)O (stereo unspecified) | 171 µM | 
14 | 14.2 µM |  | 3.7 µM |  |  |  | CCCCCCCCCCC[S+](C)CC(P(=O)([O-])O)P(=O)(O)O (stereo unspecified) | 3.7 µM | 
15 | 0.95 µM | 1 µM | 1.15 µM | 1.26 µM | 27.4 µM | 0.251 µM | CCCCCCCCCCCCCCCCCCCC[S+](C)CC(P(=O)([O-])O)P(=O)(O)O (stereo unspecified) | 1.49 µM | 1.58 µM
16 | 11 µM | 10 µM | 0.48 µM | 0.501 µM | 8.47 µM |  | CCCCCCCCCCCCCC[S+](C)CC(P(=O)([O-])O)P(=O)(O)O (stereo unspecified) | 0.88 µM | 0.794 µM
17 | 251 µM |  | 183 µM |  |  |  | C[S+](CCc1ccccc1)CCC(O)(P(=O)([O-])O)P(=O)(O)O (stereo unspecified) | 198 µM | 
18 |  |  | 0.21 µM | 0.2 µM |  |  | CCCCCCCCCCCC[S+](C)CC(P(=O)([O-])O)P(=O)(O)O (stereo unspecified) | 0.29 µM | 0.316 µM
19 | 57.5 µM | 63.1 µM | 55 µM | 50.1 µM |  |  | C[S+](CCCc1ccccc1)CC(P(=O)([O-])O)P(=O)(O)O (stereo unspecified) | 48.6 µM | 50.1 µM
20 | 302 µM | 316 µM | 209 µM | 200 µM |  |  | O=P([O-])(O)C(O)(C[S+]1CCCCC1)P(=O)(O)O (stereo unspecified) | 240 µM | 251 µM
21 | 258 µM |  | 95.1 µM |  | 9 µM |  | C[S+](C)CCC(O)(P(=O)([O-])O)P(=O)(O)O (stereo unspecified) | 100 µM | 
22 | 513 µM | 501 µM | 355 µM | 316 µM |  |  | O=P([O-])(O)C(O)(CC[S+]1CCCCC1)P(=O)(O)O (stereo unspecified) | 431 µM | 398 µM
23 | 224 µM |  | 128 µM |  | 1.08 µM |  | CCCCC[S+](C)CC(P(=O)([O-])O)P(=O)(O)O (stereo unspecified) | 189 µM | 
24 | 95.5 µM | 100 µM | 83.2 µM | 79.4 µM |  |  | O=P([O-])(O)C(C[S+]1CCCC1)P(=O)(O)O (stereo unspecified) | 87.8 µM | 79.4 µM
25 | 32.4 µM | 31.6 µM | 25.7 µM | 25.1 µM |  |  | CCCCCCCC[S+](C)CCC(O)(P(=O)([O-])O)P(=O)(O)O (stereo unspecified) | 20.3 µM | 20 µM
26 | 339 µM | 316 µM | 245 µM | 251 µM |  |  | O=P([O-])(O)C(O)(CC[S+]1CCC(c2ccccc2)C1)P(=O)(O)O (stereo unspecified) | 264 µM | 251 µM
27 | 1.41 µM | 1.26 µM | 1.23 µM | 1.26 µM | 7.45 µM |  | CCCCCCCCCCCCCCCCCC[S+](C)CC(P(=O)([O-])O)P(=O)(O)O (stereo unspecified) | 1.71 µM | 1.58 µM
28 | 2.8 µM |  | 3.4 µM |  |  |  | CCCCCCCCCCCCC[S+](C)CC(P(=O)([O-])O)P(=O)(O)O (stereo unspecified) | 3.1 µM | 

Row | SMILES | IC50 (MCF7; read-out: IC50) | IC50 (MCF7; read-out: pIC50 (converted)) | IC50 (NCI-H460; read-out: IC50) | IC50 (NCI-H460; read-out: pIC50 (converted)) | IC50 ([1]; read-out: IC50) | IC50 ([1]; read-out: pIC50 (converted)) | IC50 (SF-268; read-out: IC50) | IC50 (SF-268; read-out: pIC50 (converted))
29 | CCC[S+](C)CC(P(=O)([O-])O)P(=O)(O)O (stereo unspecified) | 240 µM | 251 µM | 95.5 µM | 100 µM | 0.53 µM |  | 223 µM | 200 µM
30 | CCCCCCCCCC[S+](C)CC(P(=O)([O-])O)P(=O)(O)O (stereo unspecified) | 0.62 µM | 0.631 µM | 0.32 µM | 0.316 µM | 0.24 µM |  | 0.37 µM | 0.398 µM
31 | C[S+](C)CC(O)(P(=O)([O-])O)P(=O)(O)O (stereo unspecified) | 200 µM | 200 µM | 191 µM | 200 µM | 1.03 µM |  | 171 µM | 158 µM
